ChEMBL document CHEMBL2424547, “Synthesis and biological analysis of benzazol-2-yl piperazine sulfonamides as 11β-hydroxysteroid dehydrogenase 1 inhibitors” (Bioorg Med Chem Lett, 2013)
Calls of active or inactive are those of the source. The rule behind the calls is not given here.

Columns and labels:
Type in all cases: cell-based
[1] = molecular target: T1, 11-beta-hydroxysteroid dehydrogenase 1 (Homo sapiens, UniProt P28845); assay: Inhibition of human 11beta-HSD1 expressed in HEK293 cells assessed as [1,2-3H]-cortisone reduction […] measured as residual activity at 20 uM after 10 mins relative to control in presence of NADPH
How it was run: (§1)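 Cell-free 11β-HSD1 activity assay. Compounds were first screened at a single 20 µM concentration, and IC50 values were then determined for selected compounds. Values are mean ± SD from at least three independent experiments.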
Target sequence in this assay (P28845 whole entry, looked up): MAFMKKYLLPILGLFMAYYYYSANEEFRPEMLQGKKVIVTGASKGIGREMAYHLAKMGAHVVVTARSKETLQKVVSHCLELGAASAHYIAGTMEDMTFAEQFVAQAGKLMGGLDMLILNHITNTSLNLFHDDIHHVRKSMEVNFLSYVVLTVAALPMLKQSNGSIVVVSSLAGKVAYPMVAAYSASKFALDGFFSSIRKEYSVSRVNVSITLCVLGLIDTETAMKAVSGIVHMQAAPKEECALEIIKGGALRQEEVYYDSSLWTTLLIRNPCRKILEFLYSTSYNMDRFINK

[2] = molecular target: T2, 11-beta-hydroxysteroid dehydrogenase type 2 (Homo sapiens) (UniProt P80365); assay: Inhibition of human 11beta-HSD2 expressed in HEK293 cells assessed as [1,2,6,7-3H]-cortisol oxidation to [1,2-3H]-cortisone at 20 uM after 10 mins in presence of NAD+
T2 sequence (whole entry): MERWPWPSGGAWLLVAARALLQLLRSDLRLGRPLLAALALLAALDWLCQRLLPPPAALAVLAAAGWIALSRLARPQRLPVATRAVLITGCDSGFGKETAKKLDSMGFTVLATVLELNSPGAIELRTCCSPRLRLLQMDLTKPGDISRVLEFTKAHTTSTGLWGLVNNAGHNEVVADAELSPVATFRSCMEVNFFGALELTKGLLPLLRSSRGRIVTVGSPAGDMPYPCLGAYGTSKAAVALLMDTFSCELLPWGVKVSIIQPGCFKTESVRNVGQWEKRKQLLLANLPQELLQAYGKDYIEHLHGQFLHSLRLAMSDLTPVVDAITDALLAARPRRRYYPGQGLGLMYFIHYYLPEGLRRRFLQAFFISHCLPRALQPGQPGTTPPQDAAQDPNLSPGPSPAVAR

[3] = molecular target: T1, 11-beta-hydroxysteroid dehydrogenase 1; assay: Inhibition of human 11beta-HSD1 expressed in HEK293 cells assessed as [1,2-3H]-cortisone reduction […] after 10 mins in presence of NADPH; how it was run: as §1
Target sequence in this assay (P28845 whole entry): as the sequence (P28845 whole entry, looked up) above

[4] = molecular target: T1, 11-beta-hydroxysteroid dehydrogenase 1; assay: Inhibition of human 11beta-HSD1 expressed in HEK293 cells assessed as [1,2-3H]-cortisone reduction […] measured as residual activity after 10 mins relative to control in presence of NADPH; how it was run: as §1
Target sequence in this assay (P28845 whole entry, looked up): as the sequence (P28845 whole entry, looked up) above

Structure (SMILES)	Activity [1]	inhibition [2]	IC50 ([3]; hek293)	Activity [4]	IC50 ([3]; read-out: IC50)
Cn1c(N2CCN(S(=O)(=O)c3ccc(C(=O)NO)cc3)CC2)nc2ccccc21	90%	inactive			
Cn1c(N2CCN(S(=O)(=O)c3cccc(C(=O)O)c3)CC2)nc2ccccc21	75%	inactive			
CC(C)(C)c1ccc(S(=O)(=O)N2CCN(c3nc4ccccc4o3)CC2)cc1		inactive	ND(Insoluble)	18%	
Cc1ccc(S(=O)(=O)N2CCN(c3nc4ccccc4[nH]3)CC2)cc1	50%	inactive			
Cc1ccc(S(=O)(=O)N2CCN(c3nc4ccccc4s3)CC2)cc1	89%	inactive			
COc1ccc(S(=O)(=O)N2CCN(c3nc4ccccc4n3C)CC2)cc1[N+](=O)[O-]		inactive			27.2 µM
Cc1ccc(S(=O)(=O)N2CCN(c3nc4ccccc4n3C)CC2)cc1		inactive			0.7 µM
Cn1c(N2CCN(S(=O)(=O)c3ccc(C(C)(C)C)cc3)CC2)nc2ccccc21		inactive			4.8 µM
COc1ccc(S(=O)(=O)N2CCN(c3nc4ccccc4n3C)CC2)cc1OC		inactive			18.5 µM
Cn1c(N2CCN(S(=O)(=O)c3cccc(C(=O)NO)c3)CC2)nc2ccccc21	60%	inactive			
Cn1c(N2CCN(S(=O)(=O)c3ccccc3)CC2)nc2ccccc21		inactive			6.4 µM
Cn1c(N2CCN(S(=O)(=O)c3ccc(C(=O)O)cc3)CC2)nc2ccccc21	90%	inactive			
COc1ccc(S(=O)(=O)N2CCN(c3nc4ccccc4n3C)CC2)cc1		inactive			4.2 µM
Cc1ccc(C(=O)N2CCN(c3nc4ccccc4[nH]3)CC2)cc1	65%	inactive			
